Measured values published in PubChem BioAssay.
Results filed as inconclusive are left out.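 Rule for the calls, unless noted: active = viability increase at or above a cutoff of the median across tested compounds plus 3 SD (cut at about 8.5% in these data, passing the limit was not always enough); inconclusive = some gains above the cutoff, reason not given; inactive = the rest.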

Legend:
[1] = OD615 S. cerevisiae growth inhibition, permissive medium, pilot counter-assay, permissive growth control for S. cerevisiae lifespan shortening project (AID 705;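 active = growth inhibition above 25% in both replicates, a cutoff set 3 SD above the mean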); conditions: OD615, 24 h, at 10 µM, hits give high values
Outline: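 System: S. cerevisiae with engineered DeaD lifespan system. Medium: SC raffinose/galactose permissive medium. Doses: single compound dose of 10 µM, 0.25% DMSO final. Schedule: 24 h exposure, 30 °C. Measured by: OD615 turbidity read. Read-out: growth inhibition.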

[2] = Restrictive medium S. cerevisiae growth inhibition, OD615, pilot screen of yeast lifespan reduction project, restrictive growth control (AID 706;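 active = growth inhibition above a set limit, 3 SD over mean compound inhibition, in both replicates, cut at about 43% in these data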;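 note: modified DeaD lifespan yeast strain shifted to restrictive glucose medium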); conditions: OD615, 48 h, at 10 µM, hits give high values
Outline: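 Assay system – genetically modified Saccharomyces cerevisiae, DeaD replicative lifespan assay strain · Medium – CSMM-D glucose medium · Doses – 10 µM compound, 0.25% DMSO · Times – 4 h pre-incubation, 48 h exposure at 30 °C · Signal – optical density at 615 nm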

[3] = viability gain of MRP-1-high H69AR cells under doxorubicin, pilot screen, MRP-1 activator project, CellTiter-Glo, duplicate (AID 807); conditions: H69AR viability with doxorubicin, CellTiter-Glo luminescence; at 10 µM; hits give high values;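 note: compound pretreatment 18-22 h then 72 h combined with doxorubicin; 0% = doxorubicin alone and 100% = vehicle without doxorubicin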
[4] = growth suppression of beta-catenin knockout HCT116, pilot screen, human colon tumor cells (AID 823;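 active = cell viability at or below a set limit in both duplicate runs, the limit being the all-compound median minus 4 SD, cut at about 23% in these data, passing the limit was not always enough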;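 note: 0% = wells killed by 20 µM Hyamine and 100% = untreated DMSO cell wells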); conditions: CellTiter-Glo, 60 h, at 10 µM, hits give low values
[5] = growth suppression of PTEN-deleted HCT116, pilot screen, cell-based, HCT116 clonal line, CellTiter-Glo (AID 824;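 active = viability at or below 27.92% in each of two runs, the all-compound median minus 4 SD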;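 note: 0% = 20 µM Hyamine control and 100% = vehicle cell control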); conditions: 60 h, at 10 µM, hits give low values
[6] = inhibitors of the yeast RAM network, pilot screen, dse1pr::URA3 reporter, 5-FOA selection (AID 869;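 active = inhibition over a set limit, the all-compound mean plus 3 SD, in both replicate runs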;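 note: 0% = DMSO wells with no growth and 100% = 10 µM 1-NA-PP1 with full growth; RAM network block rescues cells from 5-FOA so hits raise OD615 growth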); conditions: S. cerevisiae dse1pr::URA3 5-FOA growth, OD615, 2 d; at 10 µM; hits give high values; strain carries analog-sensitive mutant Cbk1 kinase
[7] = RAM signaling pathway blockade in yeast – S. cerevisiae, Pdr1DBD-CYC8 efflux-inhibited sensitized strain, primary screen (AID 1298;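 active = RAM network inhibition above 8.4% in each of two replicates, 3 SD over the compound average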;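 note: 0% = DMSO untreated cells without growth and 100% = 10 µM 1-NA-PP1 full growth; higher means more yeast growth rescued from 5-FOA killing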); conditions: S. cerevisiae cbk1-as DSE1-URA3 strain, 5-FOA growth OD615, 2 d; at 50 µM; hits give high values

O=C(c1ccccc1)N1CCn2c(nc3ccccc32)C1
inactive: growth inhibition [1] 3.33% | growth inhibition [2] 2.58% | viability increase [3] -0.73% | viability [4] 98.2% | viability [5] 98.2% | inhibition [6] 0.5% | RAM network inhibition [7] 6.85%

Cc1c(C(=O)NCc2ccc3c(c2)OCO3)sc2nc(-c3ccccc3)cn12
inactive: growth inhibition [1] 5.98% | growth inhibition [2] -4.12% | viability increase [3] -0.35% | viability [4] 111% | viability [5] 103% | inhibition [6] 3.05% | RAM network inhibition [7] 6.39%

Cn1c(C(=O)N2CCN(c3ccccc3F)CC2)cc2c(=O)n(C)c3ccccc3c21
inactive: growth inhibition [1] -2.8% | growth inhibition [2] -4.68% | viability increase [3] -2.61% | viability [4] 100% | viability [5] 98.6% | inhibition [6] 2.54% | RAM network inhibition [7] 1.59%

CCOC(=O)c1c(N)sc(C(=O)N2CCCCCC2)c1C
inactive: growth inhibition [1] -20.4% | growth inhibition [2] -21.8% | viability increase [3] 0.25% | viability [4] 96.7% | viability [5] 91.2% | inhibition [6] -0.305% | RAM network inhibition [7] -0.21%

O=C(Nc1ccc2nc3n(c(=O)c2c1)CCCCC3)c1ccccn1
inactive: growth inhibition [1] -2.29% | growth inhibition [2] 2.34% | viability increase [3] 1.28% | viability [4] 102% | viability [5] 107% | inhibition [6] 0.8% | RAM network inhibition [7] -2.05%

COc1ccc(-n2c(Cn3c(=O)sc4ccccc43)nnc2SCC(=O)N2CCOCC2)cc1
inactive: growth inhibition [1] -0.33% | growth inhibition [2] 7.95% | viability increase [3] 0.3% | viability [4] 102% | viability [5] 97% | inhibition [6] 0.235% | RAM network inhibition [7] 1.66%

Cc1nc2cc(-c3cccc(F)c3)nn2c(C)c1CCC(=O)N1CCN(c2ccccn2)CC1
inactive: growth inhibition [1] -0.315% | growth inhibition [2] 3.5% | viability increase [3] -1.74% | viability [4] 87.2% | viability [5] 77.1% | inhibition [6] 0.32% | RAM network inhibition [7] 4.65%

CC12C(=O)N(c3cccc4cccnc34)C(=O)C1C1C=CC2C1 (stereo not drawn)
inactive: growth inhibition [1] -7.71% | growth inhibition [2] 2.71% | viability increase [3] -1.54% | viability [4] 103% | viability [5] 102% | inhibition [6] 0.395% | RAM network inhibition [7] 1.05%

O=S(=O)(c1ccc(Br)cc1)N1CCn2c(nc3ccccc32)C1
inactive: growth inhibition [1] -6.87% | growth inhibition [2] -3.65% | viability increase [3] -2.52% | viability [4] 101% | viability [5] 97.5% | inhibition [6] 2.46% | RAM network inhibition [7] 6.31%

CCS(=O)(=O)n1nc(-c2ccccc2)cc1N
inactive: growth inhibition [1] -3.12% | growth inhibition [2] -16.4% | viability increase [3] -1.52% | viability [4] 98.7% | viability [5] 96.7% | inhibition [6] 0.555% | RAM network inhibition [7] 1.53%

Cn1cccc1Cc1nnc(SCC(=O)N2CCCC2)n1CCc1ccccc1
inactive: growth inhibition [1] 1.38% | growth inhibition [2] 16.7% | viability increase [3] -1.41% | viability [4] 103% | viability [5] 102% | inhibition [6] 0.04% | RAM network inhibition [7] 1.63%

CCOC(=O)NC(Nc1ccc(C)cn1)(C(F)(F)F)C(F)(F)F
inactive: growth inhibition [1] 11.5% | growth inhibition [2] 4.23% | viability increase [3] -1.59% | viability [4] 95.2% | viability [5] 100% | inhibition [6] 0.545% | RAM network inhibition [7] 0.7%

CC(C)c1cc(C(=O)Nc2ccc3c(c2)OCO3)no1
inactive: growth inhibition [1] -13.7% | growth inhibition [2] 4.26% | viability increase [3] -4.63% | viability [4] 94.2% | viability [5] 92.8% | inhibition [6] 1.88% | RAM network inhibition [7] 3.88%

CCOC(=O)C1=C(C)NC(=O)NC1c1ccc(N(C)C)cc1 (stereo not drawn)
inactive: growth inhibition [1] -12.3% | growth inhibition [2] -5.65% | viability increase [3] -2.7% | viability [4] 96.9% | viability [5] 92.9% | inhibition [6] 2.35% | RAM network inhibition [7] 5.85%
